Source: ChEMBL document CHEMBL5696442, “Discovery of type II inhibitors of TGFβ-activated kinase 1 (TAK1) and mitogen-activated protein kinase kinase kinase kinase 2 (MAP4K2)” (J Med Chem, 2015)
Activity calls are given as the source filed them. The calls are words filed in the database; no cut-off is given here.

What was measured:
[1] = biological target: Serine/threonine-protein kinase pim-3 (Homo sapiens) (UniProt Q86V86); test: Inhibition of PIM3 (unknown origin) at 10 uM by Ambit Kinomescan binding assay
[2] = biological target: Interferon-induced, double-stranded RNA-activated protein kinase (Homo sapiens) (UniProt P19525); test: Inhibition of PKR ACT labeling site in human Huh-7 cells at 1 uM by KiNativ Profiling analysis relative to control; format: cell-based
[3] = biological target: Calcium/calmodulin-dependent protein kinase type II subunit gamma (Homo sapiens) (UniProt Q13555); test: Inhibition of CAMK2g K1 labeling site harbouring KTSTQEYAAKIINTK in human Huh-7 cells at 1 uM by KiNativ Profiling analysis relative to control; format: cell-based
[4] = biological target: Mitogen-activated protein kinase 1 (Homo sapiens) (UniProt P28482); test: Inhibition of ERK2 (unknown origin) at 10 uM by Ambit Kinomescan binding assay
[5] = biological target: TRAF2 and NCK-interacting protein kinase (Homo sapiens) (UniProt Q9UKE5); test: Inhibition of ZC2/TNIK K2 labeling site in human Huh-7 cells at 10 uM by KiNativ Profiling analysis relative to control; format: cell-based
[6] = biological target: Tyrosine-protein kinase ABL (Homo sapiens) (UniProt P00519+P42684); test: Inhibition of ABL1/2 ACT labeling site in human Huh-7 cells at 1 uM by KiNativ Profiling analysis relative to control; format: cell-based
[7] = biological target: Serine/threonine-protein kinase ATR (Homo sapiens) (UniProt Q13535); test: Inhibition of ATR ATP labeling site in human A-375 cells at 0.5 uM by KiNativ Profiling analysis relative to control; format: cell-based
[8] = biological target: Serine/threonine-protein kinase Nek4 (Homo sapiens) (UniProt P51957); test: Inhibition of NEK4 Lys2 labeling site in human Huh-7 cells at 1 uM by KiNativ Profiling analysis relative to control; format: cell-based
[9] = biological target: Microtubule-associated serine/threonine-protein kinase 2 (Homo sapiens) (UniProt Q6P0Q8); test: Inhibition of MAST2 Lys2 labeling site harbouring DLKPDNLLITSMGHIK in human Huh-7 cells at 1 uM by KiNativ Profiling analysis relative to control; format: cell-based
[10] = biological target: Serine/threonine-protein kinase OSR1 (Homo sapiens) (UniProt O95747); test: Inhibition of OSR1 Lys2 labeling site in human Huh-7 cells at 1 uM by KiNativ Profiling analysis relative to control
[11] = biological target: Serine/threonine-protein kinase 26 (Homo sapiens) (UniProt Q9P289); test: Inhibition of MST4 Lys2 labeling site in human Huh-7 cell lysate at 1 uM by KiNativ Profiling analysis relative to control; format: subcellular
[12] = biological target: Macrophage-stimulating protein receptor (Homo sapiens) (UniProt Q04912); test: Inhibition of MST1R (unknown origin) at 1 uM by Ambit Kinomescan binding assay relative to control
[13] = test system: Epidermal growth factor receptor (Homo sapiens), P00533 [L858R]; test: Inhibition of EGFR L858R mutant (unknown origin) at 1 uM by Ambit Kinomescan binding assay relative to control
[14] = test system: Tyrosine-protein kinase ABL1 (Homo sapiens), P00519 [M351T]; test: Inhibition of phosphorylated ABL1 M351T mutant (unknown origin) at 1 uM by Ambit Kinomescan binding assay relative to control; values are per cent of control
[15] = biological target: Serine/threonine-protein kinase Nek2 (Homo sapiens) (UniProt P51955); test: Inhibition of NEK2 (unknown origin) at 1 uM by Ambit Kinomescan binding assay relative to control; values are per cent of control
[16] = biological target: T1, Serine/threonine-protein kinase TAO1 (Homo sapiens) (UniProt Q7L7X3); test: Inhibition of TAOK1 (unknown origin) at 1 uM by Ambit Kinomescan binding assay relative to control
T1 sequence (whole entry): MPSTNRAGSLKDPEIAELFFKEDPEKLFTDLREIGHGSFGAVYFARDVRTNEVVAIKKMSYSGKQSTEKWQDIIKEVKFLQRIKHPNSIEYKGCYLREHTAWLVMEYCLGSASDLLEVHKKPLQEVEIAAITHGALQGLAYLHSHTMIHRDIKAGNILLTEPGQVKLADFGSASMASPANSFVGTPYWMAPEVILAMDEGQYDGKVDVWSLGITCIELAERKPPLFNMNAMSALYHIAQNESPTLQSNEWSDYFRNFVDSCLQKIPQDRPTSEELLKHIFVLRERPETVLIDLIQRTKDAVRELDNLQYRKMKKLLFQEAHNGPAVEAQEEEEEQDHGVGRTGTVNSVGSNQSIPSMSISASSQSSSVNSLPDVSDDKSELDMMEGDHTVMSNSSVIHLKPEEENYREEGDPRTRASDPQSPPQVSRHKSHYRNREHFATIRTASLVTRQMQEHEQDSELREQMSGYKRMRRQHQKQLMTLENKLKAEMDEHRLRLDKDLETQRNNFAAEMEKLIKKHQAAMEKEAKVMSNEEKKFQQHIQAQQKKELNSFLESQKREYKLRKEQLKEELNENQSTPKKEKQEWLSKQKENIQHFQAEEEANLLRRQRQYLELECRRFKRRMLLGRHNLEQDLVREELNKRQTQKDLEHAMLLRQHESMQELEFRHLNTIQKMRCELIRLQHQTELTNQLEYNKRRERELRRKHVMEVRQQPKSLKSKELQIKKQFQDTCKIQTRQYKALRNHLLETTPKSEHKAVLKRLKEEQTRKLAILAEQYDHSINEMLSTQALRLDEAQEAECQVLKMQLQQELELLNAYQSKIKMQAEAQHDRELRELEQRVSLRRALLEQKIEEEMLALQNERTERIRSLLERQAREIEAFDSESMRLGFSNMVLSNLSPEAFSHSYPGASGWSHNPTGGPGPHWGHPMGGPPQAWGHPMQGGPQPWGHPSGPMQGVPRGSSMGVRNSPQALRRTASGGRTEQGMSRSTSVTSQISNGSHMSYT

[17] = biological target: Phosphatidylinositol 4-kinase beta (Homo sapiens) (UniProt Q9UBF8); test: Inhibition of PI4KB ATP labeling site harbouring VPHTQAVVLNSKDKAPYLIYVEVLECENFDTTSVPAR in human A-375 cells at 0.05 uM by KiNativ Profiling analysis relative to control; format: cell-based
[18] = test system: Epidermal growth factor receptor (Homo sapiens), P00533 [G719S]; test: Inhibition of EGFR G719S mutant (unknown origin) at 1 uM by Ambit Kinomescan binding assay relative to control
[19] = biological target: Serine/threonine-protein kinase PknB (Mycobacterium tuberculosis) (UniProt P9WI81); test: Inhibition of Mycobacterium tuberculosis PKNB at 1 uM by Ambit Kinomescan binding assay relative to control
Summary of the method: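 In vitro ATP-site competition binding assay against a panel of over 420 kinases (KinomeScan), with compound tested at 10 or 1 μM.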

Sequence of Serine/threonine-protein kinase Nek4 (Homo sapiens) (P51957 whole entry, looked up): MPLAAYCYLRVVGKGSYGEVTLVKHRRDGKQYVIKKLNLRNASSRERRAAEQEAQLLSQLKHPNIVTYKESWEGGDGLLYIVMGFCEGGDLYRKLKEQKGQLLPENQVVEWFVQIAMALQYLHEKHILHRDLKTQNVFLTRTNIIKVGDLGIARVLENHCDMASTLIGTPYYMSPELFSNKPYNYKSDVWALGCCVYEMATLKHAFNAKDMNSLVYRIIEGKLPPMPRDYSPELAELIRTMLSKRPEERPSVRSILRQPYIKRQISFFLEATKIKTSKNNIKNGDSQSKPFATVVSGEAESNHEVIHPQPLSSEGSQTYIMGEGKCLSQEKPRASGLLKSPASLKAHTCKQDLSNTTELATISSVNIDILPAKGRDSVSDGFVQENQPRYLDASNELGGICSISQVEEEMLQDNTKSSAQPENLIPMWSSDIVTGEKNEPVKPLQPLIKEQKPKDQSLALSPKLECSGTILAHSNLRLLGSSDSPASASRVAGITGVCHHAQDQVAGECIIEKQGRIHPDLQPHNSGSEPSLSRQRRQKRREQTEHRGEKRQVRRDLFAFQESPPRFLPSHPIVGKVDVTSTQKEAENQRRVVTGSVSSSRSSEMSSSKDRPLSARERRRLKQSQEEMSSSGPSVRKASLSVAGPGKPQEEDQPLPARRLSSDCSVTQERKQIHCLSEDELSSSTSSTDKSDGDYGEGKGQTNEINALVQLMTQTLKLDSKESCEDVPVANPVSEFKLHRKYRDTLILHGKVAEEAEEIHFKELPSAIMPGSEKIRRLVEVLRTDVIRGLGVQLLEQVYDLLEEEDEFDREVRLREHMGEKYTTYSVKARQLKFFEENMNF
Sequence of Serine/threonine-protein kinase Nek2 (Homo sapiens) (P51955 whole entry): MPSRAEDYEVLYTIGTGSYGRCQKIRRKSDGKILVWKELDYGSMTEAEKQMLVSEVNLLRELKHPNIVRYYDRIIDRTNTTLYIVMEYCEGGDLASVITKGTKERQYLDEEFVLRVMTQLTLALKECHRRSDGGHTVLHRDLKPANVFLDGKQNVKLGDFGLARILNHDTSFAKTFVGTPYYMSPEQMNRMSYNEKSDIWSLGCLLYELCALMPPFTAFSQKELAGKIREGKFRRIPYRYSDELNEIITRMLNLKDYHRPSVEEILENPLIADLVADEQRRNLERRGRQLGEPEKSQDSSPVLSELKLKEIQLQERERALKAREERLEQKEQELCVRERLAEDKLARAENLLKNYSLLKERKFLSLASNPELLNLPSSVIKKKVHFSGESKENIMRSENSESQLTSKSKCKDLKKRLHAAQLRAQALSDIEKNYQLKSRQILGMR
Sequence of Calcium/calmodulin-dependent protein kinase type II subunit gamma (Homo sapiens) (Q13555 whole entry): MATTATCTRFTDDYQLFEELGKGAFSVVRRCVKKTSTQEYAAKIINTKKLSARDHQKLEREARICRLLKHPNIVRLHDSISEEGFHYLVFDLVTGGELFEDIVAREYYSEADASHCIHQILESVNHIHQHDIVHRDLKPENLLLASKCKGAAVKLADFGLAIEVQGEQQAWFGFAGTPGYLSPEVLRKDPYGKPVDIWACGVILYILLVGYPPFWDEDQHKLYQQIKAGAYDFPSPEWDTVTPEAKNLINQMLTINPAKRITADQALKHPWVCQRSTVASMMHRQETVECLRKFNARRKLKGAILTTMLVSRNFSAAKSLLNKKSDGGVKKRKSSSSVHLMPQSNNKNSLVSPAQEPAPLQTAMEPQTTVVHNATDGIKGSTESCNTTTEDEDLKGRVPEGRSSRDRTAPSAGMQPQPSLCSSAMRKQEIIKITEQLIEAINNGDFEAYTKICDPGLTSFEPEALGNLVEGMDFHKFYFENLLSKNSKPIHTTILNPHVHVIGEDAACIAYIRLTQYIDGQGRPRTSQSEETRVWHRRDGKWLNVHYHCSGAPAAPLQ
Sequence of Serine/threonine-protein kinase ATR (Homo sapiens) (Q13535 whole entry, looked up): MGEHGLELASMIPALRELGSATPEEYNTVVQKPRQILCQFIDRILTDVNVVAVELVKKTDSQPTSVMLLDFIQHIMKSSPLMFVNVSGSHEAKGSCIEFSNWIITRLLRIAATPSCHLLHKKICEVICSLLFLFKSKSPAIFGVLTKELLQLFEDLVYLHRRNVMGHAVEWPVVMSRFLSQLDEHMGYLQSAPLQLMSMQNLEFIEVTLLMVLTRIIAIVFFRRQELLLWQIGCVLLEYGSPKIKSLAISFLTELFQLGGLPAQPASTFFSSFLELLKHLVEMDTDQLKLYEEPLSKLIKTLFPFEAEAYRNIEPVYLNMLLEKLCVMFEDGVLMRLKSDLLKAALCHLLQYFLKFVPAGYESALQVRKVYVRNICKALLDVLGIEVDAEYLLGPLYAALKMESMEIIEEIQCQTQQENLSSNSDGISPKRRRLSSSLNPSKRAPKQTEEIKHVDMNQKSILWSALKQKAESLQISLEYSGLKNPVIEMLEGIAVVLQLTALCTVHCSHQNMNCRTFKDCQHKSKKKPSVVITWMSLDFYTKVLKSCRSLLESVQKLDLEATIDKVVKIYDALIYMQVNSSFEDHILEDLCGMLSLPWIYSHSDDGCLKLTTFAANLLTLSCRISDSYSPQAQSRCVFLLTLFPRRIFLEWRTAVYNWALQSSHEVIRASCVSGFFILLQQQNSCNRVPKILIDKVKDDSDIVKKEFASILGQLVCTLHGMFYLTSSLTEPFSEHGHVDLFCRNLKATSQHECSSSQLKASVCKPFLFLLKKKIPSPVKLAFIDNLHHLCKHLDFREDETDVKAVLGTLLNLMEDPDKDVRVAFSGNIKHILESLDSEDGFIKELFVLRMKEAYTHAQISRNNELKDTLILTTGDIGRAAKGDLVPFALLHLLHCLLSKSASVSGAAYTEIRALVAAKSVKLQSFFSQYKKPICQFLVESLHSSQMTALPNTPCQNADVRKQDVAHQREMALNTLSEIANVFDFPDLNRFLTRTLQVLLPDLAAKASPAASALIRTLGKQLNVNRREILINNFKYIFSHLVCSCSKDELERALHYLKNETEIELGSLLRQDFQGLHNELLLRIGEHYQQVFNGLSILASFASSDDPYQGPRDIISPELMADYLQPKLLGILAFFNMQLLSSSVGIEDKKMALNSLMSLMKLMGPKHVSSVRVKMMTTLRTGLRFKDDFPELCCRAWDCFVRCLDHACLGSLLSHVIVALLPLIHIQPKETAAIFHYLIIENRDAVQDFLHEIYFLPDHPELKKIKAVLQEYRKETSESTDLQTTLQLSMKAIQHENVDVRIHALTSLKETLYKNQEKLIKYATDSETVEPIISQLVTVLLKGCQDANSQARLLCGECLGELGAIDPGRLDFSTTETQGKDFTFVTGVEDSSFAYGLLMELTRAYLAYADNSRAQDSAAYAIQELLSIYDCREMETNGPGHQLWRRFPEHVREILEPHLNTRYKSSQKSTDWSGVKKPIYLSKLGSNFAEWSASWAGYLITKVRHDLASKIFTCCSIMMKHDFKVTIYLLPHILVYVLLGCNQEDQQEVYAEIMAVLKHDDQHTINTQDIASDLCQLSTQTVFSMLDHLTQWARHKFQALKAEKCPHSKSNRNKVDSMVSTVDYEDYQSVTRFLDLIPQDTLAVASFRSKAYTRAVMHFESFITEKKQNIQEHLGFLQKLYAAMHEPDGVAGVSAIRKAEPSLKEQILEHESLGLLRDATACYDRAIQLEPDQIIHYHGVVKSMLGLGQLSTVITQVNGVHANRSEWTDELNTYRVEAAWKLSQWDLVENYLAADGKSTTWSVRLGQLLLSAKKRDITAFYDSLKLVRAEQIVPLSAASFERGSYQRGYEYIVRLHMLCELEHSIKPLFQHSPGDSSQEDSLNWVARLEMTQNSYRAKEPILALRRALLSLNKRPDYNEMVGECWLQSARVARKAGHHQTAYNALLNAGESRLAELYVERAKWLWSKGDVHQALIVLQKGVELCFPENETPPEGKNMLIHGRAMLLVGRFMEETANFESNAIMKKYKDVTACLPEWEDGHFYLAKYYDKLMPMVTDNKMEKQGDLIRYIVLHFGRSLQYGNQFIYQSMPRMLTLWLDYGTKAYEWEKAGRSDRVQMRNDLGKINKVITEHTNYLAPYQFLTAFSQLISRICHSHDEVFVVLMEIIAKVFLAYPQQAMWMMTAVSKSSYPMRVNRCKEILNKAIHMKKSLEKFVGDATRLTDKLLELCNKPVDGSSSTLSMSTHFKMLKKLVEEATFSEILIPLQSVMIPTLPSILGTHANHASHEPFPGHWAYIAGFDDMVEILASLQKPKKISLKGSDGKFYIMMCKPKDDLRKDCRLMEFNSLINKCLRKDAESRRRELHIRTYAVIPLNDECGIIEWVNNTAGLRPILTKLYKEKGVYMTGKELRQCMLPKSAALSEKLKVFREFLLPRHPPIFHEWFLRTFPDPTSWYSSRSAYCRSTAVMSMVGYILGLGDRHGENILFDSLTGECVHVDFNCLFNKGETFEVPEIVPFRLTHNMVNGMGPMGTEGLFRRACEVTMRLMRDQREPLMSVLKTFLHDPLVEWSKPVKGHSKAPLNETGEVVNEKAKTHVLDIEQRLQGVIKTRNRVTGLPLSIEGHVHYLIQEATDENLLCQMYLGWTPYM

For `CCN1CCN(Cc2ccc(NC(=O)c3ccc(C)c(Oc4ccnc5[nH]ccc45)c3)cc2C(F)(F)F)CC1`, the inhibition [1] was “inactive”, the inhibition [2] was 48.5% and the inhibition [3] was 1.3%. The inhibition [4] was “inactive”, the inhibition [5] was 72.6% and the inhibition [6] was 44.3%. It also gave an inhibition [7] of 5.1%.
For `CNc1cc(Oc2cc(C(=O)Nc3cc(N4CCN(C)CC4)cc(C(F)(F)F)c3)ccc2C)ncn1`, the inhibition [8] was 43.4%, the inhibition [9] was 53.8% and the inhibition [10] was 57.3%. It also gave an inhibition [11] of -0.3%.
Compound `CCN1CCN(Cc2ccc(NC(=O)c3ccc(C)c(/C=C/c4cnc5[nH]ccc5c4OC)c3)cc2C(F)(F)F)CC1` has an inhibition [12] of 81%, an inhibition [13] of 4% and a % of control [14] of 4.4%. For the same compound, the residual activity [15] was 100%, the inhibition [16] was 22% and the inhibition [17] was 11.6%. It also gave an inhibition [18] of 0.9% and an inhibition [19] of 84%.
